This passage reports IC50 and MIC results from ChEMBL document CHEMBL1143138, “Synthesis and antimicrobial activity of beta-lactam-bile acid conjugates linked via triazole” (Bioorg Med Chem Lett, 2008).

The structures appear in SMILES notation. Converted amounts (≈) assume the structure as drawn.

Holding throughout (format): functional, organism-based
One experiment concerns Staphylococcus aureus. The experiment is described as follows: Antimicrobial activity against Staphylococcus aureus NCIM2122 by broth microdilution method. In a few lines:
(§1)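 Standard NCCLS broth microdilution. Fungal strains were NCL isolates and bacterial strains were NCIM cultures, with DMSO as the negative control. MIC was taken as the concentration giving 90% growth inhibition relative to the growth control, and IC50 as the concentration giving 50% growth inhibition. Values are in µg/mL.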
Background: In broth dilution the organism is exposed to a series of concentrations in liquid medium.

Another experiment relates to Candida albicans. The experiment is described as follows: Antimicrobial activity against Candida albicans NCL1 by broth microdilution method. In a few lines:
as §1

In another experiment the test system is Benjaminiella poitrasii. The experiment is described as follows: Antimicrobial activity against Benjaminiella poitrasii NCL3 by broth microdilution method. In a few lines:
as §1

Another experiment concerns Cryptococcus neoformans. The experiment can be described thus: Antimicrobial activity against Cryptococcus neoformans NCL2 by broth microdilution method. The essentials: as §1
The next experiment has as its system Fusarium oxysporum. The experiment is described as follows: Antimicrobial activity against Fusarium oxysporum NCL5 by broth microdilution method. The essentials:
as §1

The test system of another experiment is Escherichia coli. The experiment is described as follows: Antimicrobial activity against Escherichia coli NCIM2574 by broth microdilution method. In a few lines:
as §1

For the next experiment, the system named is Yarrowia lipolytica. The experiment can be described thus: Antimicrobial activity against Yarrowia lipolytica NCL4 by broth microdilution method. The essentials:
as §1

Regarding `C#CCOC(=O)CC[C@@H](C)[C@H]1CC[C@H]2[C@@H]3[C@H](O)C[C@@H]4C[C@H](O)CC[C@]4(C)[C@H]3C[C@H](O)[C@]12C`, the IC50 in the experiment with Staphylococcus aureus is 128 µg/mL (≈ 287 µM); in the experiment on Candida albicans, 128 µg/mL (≈ 287 µM); with Benjaminiella poitrasii it was more than 128 µg/mL; in the experiment on Cryptococcus neoformans it was more than 128 µg/mL; with Fusarium oxysporum it was 128 µg/mL (≈ 287 µM); in the experiment on Escherichia coli it was 128 µg/mL (≈ 287 µM). Also, the IC50 with Yarrowia lipolytica is 64 µg/mL (≈ 143 µM). In addition, the MIC against Staphylococcus aureus, in the experiment with Candida albicans, in the experiment on Benjaminiella poitrasii, against Cryptococcus neoformans, against Fusarium oxysporum and against Escherichia coli was more than 128 µg/mL each time. This compound gave an MIC with Yarrowia lipolytica of more than 128 µg/mL.
For `C#CCNC(=O)CC[C@@H](C)[C@H]1CC[C@H]2[C@@H]3CC[C@@H]4C[C@H](O)CC[C@]4(C)[C@H]3C[C@H](O)[C@]12C`, the IC50 is 128 µg/mL (≈ 298 µM) in the experiment with Staphylococcus aureus; 64 µg/mL (≈ 149 µM) in the experiment on Candida albicans; 128 µg/mL (≈ 298 µM) with Benjaminiella poitrasii; 128 µg/mL (≈ 298 µM) with Cryptococcus neoformans; 64 µg/mL (≈ 149 µM) in the experiment with Fusarium oxysporum; more than 128 µg/mL in the experiment on Escherichia coli. In the experiment with Yarrowia lipolytica, the IC50 is more than 128 µg/mL. For the same compound, the MIC against Staphylococcus aureus, against Candida albicans, against Benjaminiella poitrasii, in the experiment on Cryptococcus neoformans, with Fusarium oxysporum and in the experiment with Escherichia coli was more than 128 µg/mL throughout. The compound also displayed an MIC against Yarrowia lipolytica of more than 128 µg/mL.
On to `C#CCNC(=O)CC[C@@H](C)[C@H]1CC[C@H]2[C@@H]3[C@H](O)C[C@@H]4C[C@H](O)CC[C@]4(C)[C@H]3C[C@H](O)[C@]12C`, for which the half-inhibitory concentration (IC50) with Staphylococcus aureus was 64 µg/mL (≈ 144 µM); in the experiment on Candida albicans it was more than 128 µg/mL; in the experiment on Benjaminiella poitrasii, more than 128 µg/mL; with Cryptococcus neoformans it was more than 128 µg/mL; in the experiment with Fusarium oxysporum it was 128 µg/mL (≈ 287 µM); in the experiment on Escherichia coli it was 128 µg/mL (≈ 287 µM). In the experiment with Yarrowia lipolytica, half-maximal inhibition (IC50) was put at 64 µg/mL (≈ 144 µM). Moreover, the MIC against Staphylococcus aureus, in the experiment with Candida albicans, against Benjaminiella poitrasii, against Cryptococcus neoformans, in the experiment on Fusarium oxysporum and with Escherichia coli was more than 128 µg/mL throughout. In the experiment on Yarrowia lipolytica, this compound had a minimum inhibitory concentration (MIC) of more than 128 µg/mL.
As to `C#CCOC(=O)CC[C@@H](C)[C@H]1CC[C@H]2[C@@H]3CC[C@@H]4C[C@H](O)CC[C@]4(C)[C@H]3C[C@H](O)[C@]12C`, the IC50 in the experiment on Staphylococcus aureus is 128 µg/mL (≈ 297 µM); in the experiment with Candida albicans it was 32 µg/mL (≈ 74.3 µM); with Benjaminiella poitrasii it was 128 µg/mL (≈ 297 µM); in the experiment on Cryptococcus neoformans, 64 µg/mL (≈ 149 µM); in the experiment on Fusarium oxysporum, 64 µg/mL (≈ 149 µM); with Escherichia coli it was 128 µg/mL (≈ 297 µM). In addition, the IC50 in the experiment on Yarrowia lipolytica stood at 128 µg/mL (≈ 297 µM). Further, the MIC was more than 128 µg/mL against Staphylococcus aureus; 128 µg/mL (≈ 297 µM) against Candida albicans; more than 128 µg/mL in the experiment with Benjaminiella poitrasii; more than 128 µg/mL in the experiment with Cryptococcus neoformans; more than 128 µg/mL with Fusarium oxysporum; more than 128 µg/mL in the experiment on Escherichia coli. Further, the minimum inhibitory concentration (MIC) with Yarrowia lipolytica was more than 128 µg/mL.
Take `COc1ccc(N2C(=O)C(N=[N+]=[N-])C2c2ccccc2)cc1` (racemic): the half-maximal inhibitory concentration (IC50) was more than 128 µg/mL in the experiment with Staphylococcus aureus; 64 µg/mL (≈ 217 µM) with Candida albicans; more than 128 µg/mL with Benjaminiella poitrasii; more than 128 µg/mL with Cryptococcus neoformans; 64 µg/mL (≈ 217 µM) in the experiment on Fusarium oxysporum; 64 µg/mL (≈ 217 µM) in the experiment on Escherichia coli. In addition, the IC50 in the experiment on Yarrowia lipolytica turned out to be 128 µg/mL (≈ 435 µM). Also, the MIC against Staphylococcus aureus, in the experiment with Candida albicans, against Benjaminiella poitrasii, against Cryptococcus neoformans, in the experiment on Fusarium oxysporum and against Escherichia coli was more than 128 µg/mL in each case. In addition, the MIC in the experiment with Yarrowia lipolytica was more than 128 µg/mL.
With `COc1ccc(N2C(=O)C(N=[N+]=[N-])C2c2ccc(Cl)cc2)cc1` (racemic), the IC50 was more than 128 µg/mL in the experiment on Staphylococcus aureus; 64 µg/mL (≈ 195 µM) in the experiment on Candida albicans; more than 128 µg/mL with Benjaminiella poitrasii; 64 µg/mL (≈ 195 µM) in the experiment with Cryptococcus neoformans; 64 µg/mL (≈ 195 µM) with Fusarium oxysporum; 128 µg/mL (≈ 389 µM) with Escherichia coli. The IC50 in the experiment on Yarrowia lipolytica was more than 128 µg/mL. Also, the MIC with Staphylococcus aureus, against Candida albicans, in the experiment with Benjaminiella poitrasii, against Cryptococcus neoformans, against Fusarium oxysporum and against Escherichia coli was more than 128 µg/mL each time. The compound further gave an MIC against Yarrowia lipolytica of more than 128 µg/mL.
For the compound `C[C@@H]1[C@H](O)[C@@H](C)/C=C/C=C/C=C/C=C/C=C/C=C/C=C/[C@H](O[C@@H]2O[C@H](C)[C@@H](O)[C@H](N)[C@@H]2O)C[C@@H]2O[C@](O)(C[C@@H](O)C[C@@H](O)[C@H](O)CC[C@@H](O)C[C@@H](O)CC(=O)O[C@H]1C)C[C@H](O)[C@H]2C(=O)O` (stereo in doubt) [AMPHOTERICIN B], the IC50 is 0.5 µg/mL (≈ 0.541 µM) with Candida albicans; 8 µg/mL (≈ 8.66 µM) in the experiment on Benjaminiella poitrasii; 8 µg/mL (≈ 8.66 µM) in the experiment on Cryptococcus neoformans; 8 µg/mL (≈ 8.66 µM) in the experiment with Fusarium oxysporum; 8 µg/mL (≈ 8.66 µM) with Yarrowia lipolytica. Further, the MIC against Candida albicans amounted to 2 µg/mL (≈ 2.16 µM); in the experiment on Benjaminiella poitrasii, 16 µg/mL (≈ 17.3 µM); against Cryptococcus neoformans it was 16 µg/mL (≈ 17.3 µM); in the experiment with Fusarium oxysporum, 16 µg/mL (≈ 17.3 µM); against Yarrowia lipolytica, 16 µg/mL (≈ 17.3 µM).
For `CC1(C)S[C@@H]2[C@H](NC(=O)[C@H](N)c3ccccc3)C(=O)N2[C@H]1C(=O)O` [AMPICILLIN], the results for the IC50 with Staphylococcus aureus and in the experiment on Escherichia coli were 4 µg/mL (≈ 11.4 µM) and 1 µg/mL (≈ 2.86 µM), respectively.
On to `OC(Cn1cncn1)(Cn1cncn1)c1ccc(F)cc1F` [FLUCONAZOLE], for which the half-inhibitory concentration (IC50) worked out at 4 µg/mL (≈ 13.1 µM) in the experiment with Candida albicans; 16 µg/mL (≈ 52.2 µM) in the experiment with Benjaminiella poitrasii; 16 µg/mL (≈ 52.2 µM) in the experiment with Cryptococcus neoformans; 4 µg/mL (≈ 13.1 µM) in the experiment with Fusarium oxysporum; 32 µg/mL (≈ 104 µM) in the experiment on Yarrowia lipolytica. Moreover, the MIC in the experiment with Candida albicans stood at 32 µg/mL (≈ 104 µM); against Benjaminiella poitrasii, 32 µg/mL (≈ 104 µM); against Cryptococcus neoformans, 32 µg/mL (≈ 104 µM); against Fusarium oxysporum, 8 µg/mL (≈ 26.1 µM); against Yarrowia lipolytica, 64 µg/mL (≈ 209 µM).
As for `CN(C)[C@@H]1C(O)=C(C(N)=O)C(=O)[C@@]2(O)C(O)=C3C(=O)c4c(O)cccc4[C@@](C)(O)[C@H]3C[C@@H]12` [TETRACYCLINE], in the experiment with Staphylococcus aureus, half-maximal inhibition (IC50) was put at 8 µg/mL (≈ 18 µM) and 16 µg/mL (≈ 36 µM) was the least that counted as inhibitory (MIC). In the experiment on Escherichia coli, it took 4 µg/mL (≈ 9 µM) to reach half-maximal inhibition (IC50) and inhibition of growth (MIC) required 8 µg/mL (≈ 18 µM).

Usually IC50 stands for the concentration needed to halve the response being measured. A word on the MIC: it is the least concentration at which growth counts as inhibited. Read a high MIC as a less susceptible organism.
